IC50, MIC and Activity data for 5 substances are collected here from ChEMBL document CHEMBL4334429, “Rational design of novel amphipathic antimicrobial peptides focused on the distribution of cationic amino acid residues” (Medchemcomm, 2019).

By IC50 is commonly meant the concentration needed to halve the response being measured. Higher therefore signals weaker potency in that assay. As usually defined, the MIC is the lowest concentration found to suppress growth.

The subject of one series is Erythrocyte. In words: Hemolytic activity in human RBC after 3 hrs. Type of series: ADME, cell-based. The procedure, abridged:
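Human red blood cells from Japanese Red Cross volunteers, washed three times and resuspended in PBS. Mixed 1:1 with diluted peptide and incubated 3 h at 37 °C. After centrifugation, supernatant absorbance read at 535 nm. Triton X-100 and M-lycotoxin served as positive controls.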

The test system of another series is Staphylococcus aureus. Description: Antibacterial activity against Staphylococcus aureus after 18 hrs by broth microdilution method. The series is classed as functional. The procedure, abridged:
(§1)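 Bacteria grown to mid-log phase in LB medium at 37 °C. Peptides 2-fold serially diluted from 200 μM to 1.56 μM and mixed 1:1 with inoculum of 10^6 CFU per mL. Incubation 18 h at 35 °C. MIC is the lowest concentration giving complete growth inhibition by visual inspection […].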
For orientation: Broth dilution looks for growth in wells or tubes with falling amounts of substance.

The subject of series [1] is Staphylococcus epidermidis. In words: Antibacterial activity against Staphylococcus epidermidis after 18 hrs by broth microdilution method. Type of series: functional. Put shortly:
as §1

The subject of series [2] is Escherichia coli. In words: Antibacterial activity against Escherichia coli NBRC 3972 after 18 hrs by broth microdilution method. The conditions noted are these: NBRC 3972, 18 h. The series is classed as functional. The procedure, abridged: as §1
The test system of series [3] is Escherichia coli. Description: Antibacterial activity against Escherichia coli DH5[alpha] after 18 hrs by broth microdilution method. The series is classed as functional. The procedure, abridged:
as §1

In the next series the test system is Proteus vulgaris. In words: Antibacterial activity against Proteus vulgaris NBRC 3045 after 18 hrs by broth microdilution method. To be noted: NBRC 3045, 18 h. The series is classed as functional. Put shortly: as §1
A further series deals with Pseudomonas aeruginosa. Description: Antibacterial activity against Pseudomonas aeruginosa NBRC 13725 after 18 hrs by broth microdilution method. The series is classed as functional. To be noted: NBRC 13275, 18 h, in the assay text read “NBRC 13275” for “NBRC 13725”. Put shortly: as §1
In the next series the test system is Lipid bilayer. Description: Induction of membrane disruption in PG/CL/PE unilamellar vesicles assessed as increase in carboxyfluorescein leakage at 6.25 uM by fluorescence assay. The procedure, abridged: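 E. coli-mimic liposomes of PG/CL/PE (2 : 1 : 7, w/w) loaded with 50 mM carboxyfluorescein in 20 mM Tris-HCl, pH 7.4; free dye removed by Sephadex G-50 gel filtration. Peptide added at 6.25 μM and leakage read by fluorescence. Release (%) = (Fobs−F0)/(F100−F0) × 100, with 100% set by Triton X-100.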

The subject of series [4] is TIG-3. Description: Cytotoxicity against human TIG3 at 100 uM after 72 hrs by WST-8 assay. To be noted: tig-3, 72 h. The series is classed as cell-based. Put shortly: (§2)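 Human normal fibroblast TIG-3 cells kept in DMEM with 10% FBS and 100 μg ml–1 kanamycin. Seeded at 5 × 10^3 cells per well, treated 24 h later for 72 h. WST-8 reagent then added for 0.5 h at 37 °C, 5% CO2, and absorbance read at 450 nm. Means ± SD, n = 4.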

In series [5] the test system is TIG-3. Description: Cytotoxicity against human TIG3 at 1 to 100 uM after 72 hrs by WST-8 assay. The series is classed as cell-based. To be noted: tig-3, 72 h. Put shortly: as §2
In general terms: Tetrazolium dyes change colour on reduction, which living cells bring about.

The source made the active and inactive calls. The rule behind the calls is not given here. Where only a bound is given, the exact number is not on record here.

For H-IWLTALKFLGKHAAKHLAKQQLSKL-NH2, the IC50 with Erythrocyte was 0.78 µM.
As for H-GIGKFLHSAKKFGKAFVGEIMNS-NH2, the MIC is 100 µM against Staphylococcus aureus; 25 µM in [1]; 3.12 µM in the series with Escherichia coli [2]; 3.12 µM in the series on Escherichia coli [3]; over 100 µM against Proteus vulgaris; 12.5 µM with Pseudomonas aeruginosa. This substance returned a concentration for half-maximal inhibition (IC50) in the series with Erythrocyte of over 100 µM.
H-KKKKKKKKKGGGLLALLALLA-NH2: the MIC with Staphylococcus aureus was 12.5 µM; in series [1], 6.25 µM; with Escherichia coli [2], 6.25 µM; against Escherichia coli [3] it was 12.5 µM; in the series on Proteus vulgaris, over 100 µM; in the series on Pseudomonas aeruginosa, 6.25 µM. Besides, the outcome in the series with Lipid bilayer was Active. In the series on Erythrocyte, this substance yielded an IC50 of 25 µM. In the series with TIG-3 [4], the Activity result is on record as “Toxic”.
Turning to H-KLLKKAGKLLKKAGKLLKKAG-NH2, the MIC in the series on Staphylococcus aureus is 12.5 µM; in series [1] it was 1.56 µM; in the series on Escherichia coli [2] it was 3.12 µM; against Escherichia coli [3], 3.12 µM; in the series with Proteus vulgaris it was over 100 µM; in the series on Pseudomonas aeruginosa, 1.56 µM. In addition, the result in the series with Lipid bilayer was Active. For the same substance, in the series with Erythrocyte, the IC50 is over 100 µM. For the same substance, the Activity entry in the series on TIG-3 [5] is listed as “Non-Toxic”.
H-KKKLAKLKLGAKLKLKGKLGA-NH2: the MIC against Staphylococcus aureus was 100 µM; in series [1] it was 6.25 µM; in the series on Escherichia coli [2], 12.5 µM; against Escherichia coli [3], 25 µM; against Proteus vulgaris it was over 100 µM; in the series on Pseudomonas aeruginosa it was 3.12 µM. Moreover, the result in the series on Lipid bilayer was Active. The substance further showed an IC50 in the series on Erythrocyte of 100 µM. Besides, in the series on TIG-3 [5], the Activity entry is reported as “Non-Toxic”.
